In ChEMBL document CHEMBL1136489 (Bioorg Med Chem Lett, 2003):

Tests used:
Assay type in all cases: protein-complex assay
[1] = target: Geranylgeranyl transferase type I (Homo sapiens, UniProt P49354+P53609); assay: In vitro inhibition of Geranylgeranyl protein transferase I
Procedure, shortened: (§1)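 Cell-free enzyme inhibition assay, run as previously described with modifications.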

[2] = target: Protein farnesyltransferase (Homo sapiens, UniProt P49354+P49356); assay: In vitro inhibition of farnesyl protein transferase; procedure, shortened: as §1
[3] = target: Protein farnesyl/geranylgeranyl transferase (Homo sapiens) (UniProt P49354+P49356+P53609); assay: Selectivity for Geranylgeranyl protein transferase I compared to farnesyl protein transferase

IC50 [1] [nM] | IC50 [2] [nM] | Selectivity [3] | SMILES
146 | > 10000 | > 68 | CCC(C(=O)NOC/C=C(\C)CC/C=C(\C)CC/C=C(\C)CCC=C(C)C)P(=O)(O)O (stereo unspecified)
151 | > 10000 | > 66 | CC(C)=CCC/C(C)=C/CC/C(C)=C/CC/C(C)=C/CONC(=O)C(C)P(=O)(O)O (stereo unspecified)
111 | > 10000 | > 90 | CC(C)=CCC/C(C)=C/CC/C(C)=C/CC/C(C)=C/CNC(=O)C(C)P(=O)(O)O (stereo unspecified)
566 | > 10000 | > 18 | CCC(C(=O)NC/C=C(\C)CC/C=C(\C)CC/C=C(\C)CCC=C(C)C)P(=O)(O)O (stereo unspecified)
66 |  |  | CC(C)=CCC/C(C)=C/CC/C(C)=C/CC/C(C)=C/CONC(=O)CP(=O)(O)O
275 | 5000 | 18 | CC(C)=CCC/C(C)=C/CC/C(C)=C/CC/C(C)=C/CNC(=O)CP(=O)(O)O
